Activity calls are given as the source filed them. The rule behind the calls is not given here.
Legend:
[1] = system: SMB; test: Antiprion activity against Scrapie prion protein-mediated scrapie in mouse SMB cells by dot blot analysis; assay type: cell-based
Summary of the method: (§1)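 SMB scrapie-infected mouse cells, non-neuronal, in medium 199 with 10% newborn calf and 5% fetal calf serum, seeded at 3 × 10⁴ cells/well and attached for 24 h. Compound DMSO stocks were diluted via HBSS into medium and applied for 5 days. Lysates of ~30-40 μg protein/well were dot-blotted, digested with proteinase K at 75 μg mL⁻¹ (1 h, 37 °C) and denatured in 1.8 M guanidine thiocyanate. Read-out was %PrP^Sc versus DMSO-only control, in triplicate.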

[2] = system: SMB; test: Antiprion activity against Scrapie prion protein-mediated scrapie in mouse SMB cells assessed as remaining PrP-Sc level at 1 uM after 5 days by Bradford assay relative to control; assay type: cell-based
Summary of the method: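 Compound DMSO stocks were diluted via HBSS into medium and applied for 5 days. Lysates of ~30-40 μg protein/well were dot-blotted, digested with proteinase K at 75 μg mL⁻¹ (1 h, 37 °C) and denatured in 1.8 M guanidine thiocyanate. Read-out was %PrP^Sc versus DMSO-only control, in triplicate.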

[3] = Antiprion activity against Scrapie prion protein-mediated scrapie in mouse SMB cells assessed as remaining PrP-Sc level after 5 days by Bradford assay; assay type: cell-based; settings: 120 h
Summary of the method: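 Same SMB dot-blot protocol with 5-day exposure. Compounds were rescreened over a range of concentrations to fit an EC₅₀ from dose-response curves. Each determination was run in triplicate, in at least two independent experiments. PrP^Sc was measured relative to an untreated DMSO-only control.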

[4] = Antiprion activity against Scrapie prion protein-mediated scrapie in RML mouse ScN2a cells assessed as reduction of PrP-Sc level after 6 days by immunoblotting; assay type: cell-based; settings: 144 h
[5] = Antiprion activity against Scrapie prion protein-mediated scrapie in mouse ScNB cells assessed as PrP-res accumulation after 4 days by immunoblotting; assay type: cell-based; settings: 96 h
[6] = target: Major prion protein (Mus musculus) (UniProt P04925); test: Binding affinity to mouse PrP up to 40 uM by surface plasmon resonance assay
Chain of Major prion protein (Mus musculus) (P04925 whole entry): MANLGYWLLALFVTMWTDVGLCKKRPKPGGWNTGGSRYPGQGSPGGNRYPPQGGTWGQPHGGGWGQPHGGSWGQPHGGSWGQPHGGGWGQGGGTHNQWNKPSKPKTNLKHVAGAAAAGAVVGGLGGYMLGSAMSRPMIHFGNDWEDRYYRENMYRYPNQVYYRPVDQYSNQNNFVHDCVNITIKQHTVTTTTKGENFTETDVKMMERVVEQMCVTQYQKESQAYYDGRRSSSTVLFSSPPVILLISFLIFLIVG

[7] = target: Major prion protein (Homo sapiens) (UniProt P04156); test: Binding affinity to human PrP up to 40 uM by surface plasmon resonance assay
[8] = system: SMB; test: Antiprion activity against Scrapie prion protein-mediated scrapie in mouse SMB cells assessed as remaining PrP-Sc level at 10 uM after 5 days by Bradford assay relative to control; assay type: cell-based; summary of the method: as §1
[9] = system: SMB; test: Antiprion activity against Scrapie prion protein-mediated scrapie in mouse SMB cells assessed as remaining PrP-Sc level at 24 uM after 5 days by Bradford assay relative to control; assay type: cell-based
[10] = system: SMB; test: Antiprion activity against Scrapie prion protein-mediated scrapie in mouse SMB cells assessed as remaining PrP-Sc level at 20 uM after 5 days by Bradford assay relative to control; assay type: cell-based; summary of the method: as §1
[11] = Cytotoxicity against mouse SMB cells at 20 uM after 5 days by MTT assay; assay type: cell-based; settings: 120 h
Summary of the method: (§2)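 SMB cells were seeded at 3 × 10⁴ cells/well and attached for 24 h. Compound was added from DMSO stock diluted through HBSS into the medium, and cells were exposed for 5 days. Viability was read by MTT assay following the standard reagent protocol.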

[12] = Cytotoxicity against mouse SMB cells at 10 uM after 5 days by MTT assay; assay type: cell-based; settings: 120 h; summary of the method: as §2

Structure (SMILES)	Activity [2] [%]	EC50 [3] [nM]	Activity [6]	Activity [7]	also measured
O=C(Nc1ccc(N2CCOCC2)cc1)C(=O)c1c[nH]c2ccccc12	4.6	9	–	–	Activity [1]: Dose-dependent effect
CCN(CC)CCCC(C)Nc1c2ccc(Cl)cc2nc2ccc(OC)cc12 (configuration not stated) [QUINACRINE]	–	420	–	–	EC50 [4]: 300 nM
COc1cc(/C=C/C(=O)CC(=O)/C=C/c2ccc(O)c(OC)c2)ccc1O [CURCUMIN]	–	950	–	–	EC50 [5]: 10 nM
O=C(Nc1cccc(F)c1)C(=O)c1c[nH]c2ccccc12	27.1	640	inactive	inactive	–
COc1ccc(NC(=O)C(=O)c2c[nH]c3ccccc23)cc1	6.7	11	inactive	inactive	–
COc1cccc(NC(=O)C(=O)c2c[nH]c3ccccc23)c1	–	230	inactive	inactive	Remaining PrP-Sc level [8]: 17.5%
O=C(Nc1ccc(F)nc1)C(=O)c1c[nH]c2ccccc12	52.3	1210	–	–	Activity [1]: Dose-dependent effect
O=C(Nc1ccccc1)C(=O)c1c[nH]c2ccccc12	19.5	320	inactive	inactive	–
CN(C(=O)C(=O)c1c[nH]c2ccccc12)c1ccccc1	–	–	–	–	Activity [9]: 127%
O=C(Nc1ccc(O)cc1)C(=O)c1c[nH]c2ccccc12	17.8	240	inactive	inactive	–
O=C(Nc1ccc(N2CCCCC2)cc1)C(=O)c1c[nH]c2ccccc12	6.5	72	–	–	Activity [1]: Dose-dependent effect
CC(C)NC(=O)C(=O)c1c[nH]c2ccccc12	–	–	–	–	Remaining PrP-Sc level [10]: 74.9%; Activity [11]: Toxic; Activity [12]: Toxic

— ChEMBL document CHEMBL1156119 (J Med Chem, 2009)
